Experimental data reported in ChEMBL document CHEMBL1127529, “Antipsoriatic anthrones with modulated redox properties. 2. Novel derivatives of chrysarobin and isochrysarobin--antiproliferative activity and 5-lipoxygenase inhibition” (J Med Chem, 1994).

Key:
[1] = biological target: T1, Arachidonate 5-lipoxygenase (Bos taurus, UniProt Q9BEG3); experiment: Inhibition of 5-lipoxygenase in bovine polymorphonuclear leukocytes; assay type: cell-based
T1 sequence (Q9BEG3 whole entry): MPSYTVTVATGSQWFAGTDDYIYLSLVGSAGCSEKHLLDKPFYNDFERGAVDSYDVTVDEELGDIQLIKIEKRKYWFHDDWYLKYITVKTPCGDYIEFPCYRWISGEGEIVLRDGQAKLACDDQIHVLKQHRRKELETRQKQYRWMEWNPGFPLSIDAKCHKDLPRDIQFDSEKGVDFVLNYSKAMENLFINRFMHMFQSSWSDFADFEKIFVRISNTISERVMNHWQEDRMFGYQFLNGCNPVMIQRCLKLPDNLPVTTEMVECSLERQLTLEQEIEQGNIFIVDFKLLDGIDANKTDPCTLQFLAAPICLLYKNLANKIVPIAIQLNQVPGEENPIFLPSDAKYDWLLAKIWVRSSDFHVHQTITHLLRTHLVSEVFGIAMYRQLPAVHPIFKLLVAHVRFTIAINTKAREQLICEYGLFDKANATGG
Method in brief: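 Bovine PMNL (10^7 cells/mL) were stimulated with Ca-ionophore. Compound was preincubated for 15 min at 37 °C.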

[2] = Partition coefficient (logP) (HPLC); assay type: physicochemical; settings: octanol/water
Method in brief: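 Reversed-phase HPLC with MeOH/water/HOAc (77-23-0.1) as eluant, adjusted to pH 5.5 with concentrated NH3.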

[3] = Deoxyribose degradation as a measure of hydroxy radical formation.; assay type: functional
Method in brief: (§1)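 2-Deoxy-D-ribose (2 mM) was incubated with FeCl3 (0.1 mM) and compound (75 μM) in KH2PO4-KOH buffer pH 7.4 (30 mM) for 2 h at 37 °C with shaking. TBA-reactive material was read at 532 nm. Result is µmol malondialdehyde per mmol deoxyribose.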

[4] = Reducing activity against 2,2-diphenyl-1-picrylhydrazyl (DPPH) with equimolar compound; assay type: functional
Method in brief: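 Test compound and DPPH, each 10⁻⁴ M in acetone/PBS (1-1 v/v), mixed 1 mL + 1 mL. DPPH reduction followed spectrophotometrically at 516 nm. Reciprocal DPPH concentration plotted against time gave straight lines, and second-order rate constants (M⁻¹ s⁻¹) were taken from the slopes. Values are means, N = 3-6. Highly reactive compounds gave approximate values only.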

HaCaT = experiment: Antiproliferative activity against HaCaT cells; assay type: functional, cell-based; settings: Homo sapiens
Method in brief: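 HaCaT human keratinocytes were kept in DMEM with 10% FCS, penicillin and streptomycin at 37 °C under 8% CO2. After 48 h the cells were detached with trypsin/EDTA and counted by phase-contrast microscopy.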

Liposome = experiment: Inhibition of 2,2'-azobis(2-aminopropane)hydrochloride (AAPH) induced lipid peroxidation in bovine brain phospholipid liposomes; assay type: functional, subcellular, Bos taurus
[5] = Deoxyribose degradation assay as hydroxy radical formation; assay type: functional; method in brief: as §1

| SMILES | IC50 [1] [µM] | logP [2] | DD (uM of MDA mM-1) [3] | kDPPH [4] [M⁻¹ s⁻¹] | IC50 (HaCaT) [µM] | IC50 (Liposome) [µM] | DD (uM of MDA mM-1) [5] |
| --- | --- | --- | --- | --- | --- | --- | --- |
| COC(=O)c1ccc(Cc2ccc3c(c2O)C(=O)c2c(O)cccc2C3)cc1 | > 30 | 5.34 | < 0.25 | 10.4 | – | – | – |
| COc1ccc(C(=O)c2cc(O)c3c(c2)Cc2cccc(O)c2C3=O)cc1 | > 30 | 4.83 | 0.98 | > 100 | 1.7 | – | – |
| O=C(O)c1ccc(Cc2ccc3c(c2O)C(=O)c2c(O)cccc2C3)cc1 | – | 4.1 | < 0.25 | 9.9 | – | 62 | – |
| O=C(c1ccccc1)c1ccc2c(c1O)C(=O)c1c(O)cccc1C2 | 18 | 4.47 | 2.68 | > 100 | 1.6 | 43 | – |
| O=C1c2c(O)cccc2Cc2ccc(CCCc3cc(O)c(O)c(O)c3)c(O)c21 | 0.6 | 3.96 | 2.97 | > 100 | 0.5 | 5 | – |
| Cc1ccc(Cc2ccc3c(c2O)C(=O)c2c(O)cccc2C3)cc1 | > 30 | 6.04 | – | 8.5 | – | – | < 0.25 |
| COC(=O)c1ccccc1Cc1ccc2c(c1O)C(=O)c1c(O)cccc1C2 | > 30 | 5.24 | < 0.15 | 11.4 | – | – | – |
| COc1ccc(Cc2ccc3c(c2O)C(=O)c2c(O)cccc2C3)cc1OC | > 30 | 5.79 | < 0.15 | > 100 | – | – | – |
| O=C1c2c(O)cccc2Cc2ccc(Cc3ccc(O)cc3)c(O)c21 | 7 | 4.66 | 0.38 | > 100 | 0.8 | 43 | – |
| COc1ccc(Cc2ccc3c(c2O)C(=O)c2c(O)cccc2C3)c(OC)c1 | > 30 | 5.04 | < 0.15 | > 100 | > 5 | – | – |
| O=C1c2c(O)cccc2Cc2ccc(CCCc3ccc(O)cc3)c(O)c21 | 2 | 5.27 | < 0.15 | > 100 | 0.4 | 50 | – |
| O=C1c2c(O)cccc2Cc2ccc(Cc3cc(O)ccc3O)c(O)c21 | 0.9 | 3.33 | 1.46 | > 100 | 0.7 | 7 | – |
| O=C(c1ccccc1)c1cc(O)c2c(c1)Cc1cccc(O)c1C2=O | > 30 | 4.83 | 1.97 | > 100 | – | 40 | – |
| O=C1c2c(O)cccc2Cc2cc(Cc3ccc(O)cc3O)cc(O)c21 | 7 | 3.67 | – | 39.3 | 0.5 | 16 | 3.26 |
| CC(Cc1ccc(O)c(O)c1)C(C)Cc1ccc(O)c(O)c1 (stereo unspecified) [NORDIHYDROGUAIARETIC ACID] | – | – | – | – | – | 2 | – |
| COc1ccc(Cc2ccc3c(c2O)C(=O)c2c(O)cccc2C3)cc1 | > 30 | 5.62 | < 0.25 | 11.3 | – | – | – |
| COc1c(OC)c(OC(C)=O)c2cc(Cl)ccc2c1OC(C)=O [LONAPALENE] | – | – | – | – | 3.2 | > 50 | < 0.15 |
| O=C1c2c(O)cccc2Cc2cc(Cc3ccccc3)cc(O)c21 | > 30 | 5.29 | < 0.25 | 18.1 | – | 64 | – |
| O=C1c2c(O)cccc2Cc2ccc(Cc3ccc(O)c(O)c3)c(O)c21 | 4 | 4.01 | 1.82 | > 100 | 0.4 | – | – |
| O=C(O)c1ccccc1Cc1ccc2c(c1O)C(=O)c1c(O)cccc1C2 | 4 | 4.48 | 1.2 | 16.9 | > 5 | 42 | – |

| SMILES | IC50 [1] [µM] | logP [2] | DD (uM of MDA mM-1) [3] | kDPPH [4] [M⁻¹ s⁻¹] | IC50 (HaCaT) [µM] | IC50 (Liposome) [µM] | DD (uM of MDA mM-1) [5] |
| --- | --- | --- | --- | --- | --- | --- | --- |
| Cc1ccc(C(=O)c2cc(O)c3c(c2)Cc2cccc(O)c2C3=O)cc1 | > 30 | 5.14 | 1.01 | > 100 | – | 40 | – |
| O=C1c2c(O)cccc2Cc2ccc(CCc3ccccc3)c(O)c21 | > 30 | 6.23 | < 0.15 | 16.1 | – | 110 | – |
| O=C1c2c(O)cccc2Cc2ccc(CCCCc3ccccc3)c(O)c21 | > 30 | 6.81 | < 0.15 | 10.4 | – | 112 | – |
| O=C1c2c(O)cccc2Cc2ccc(CCCc3ccccc3)c(O)c21 | 11 | 6.44 | 0.56 | 11.1 | > 5 | 67 | – |
| O=C1c2c(O)cccc2Cc2cc(Cc3ccc(O)cc3)cc(O)c21 | > 30 | 4.52 | – | 12.6 | 0.4 | 14 | 0.27 |
| O=C1c2c(O)cccc2Cc2ccc(Cc3ccc(O)cc3O)c(O)c21 | 5 | 3.68 | 0.34 | > 100 | 1.5 | 16 | – |
| O=C1c2c(O)cccc2Cc2ccc(Cc3ccc(Cl)cc3)c(O)c21 | > 30 | 5.98 | < 0.15 | 19.3 | – | 150 | – |
| O=C1c2c(O)cccc2Cc2ccc(Cc3ccccc3O)c(O)c21 | 5 | 4.67 | 0.35 | > 100 | 0.7 | 25 | – |
| COc1ccc(Cc2cc(O)c3c(c2)Cc2cccc(O)c2C3=O)c(OC)c1 | > 30 | 5.34 | 0.32 | 10.3 | 0.4 | > 200 | – |
| O=C1c2c(O)cccc2Cc2cc(Cc3cc(O)ccc3O)cc(O)c21 | – | 3.2 | 1.74 | > 100 | 0.4 | 3 | – |
| COc1ccc(OC)c(Cc2ccc3c(c2O)C(=O)c2c(O)cccc2C3)c1 | > 30 | 5.72 | < 0.15 | > 100 | – | > 200 | – |
| COc1ccccc1Cc1ccc2c(c1O)C(=O)c1c(O)cccc1C2 | > 30 | 5.62 | < 0.25 | 12 | – | – | – |
| O=C1c2c(O)cccc2Cc2cc(Cc3ccc(O)c(O)c3)cc(O)c21 | 2 | 3.88 | 0.41 | > 100 | 0.5 | 4 | – |
| COc1cc(CCCc2ccc3c(c2O)C(=O)c2c(O)cccc2C3)cc(OC)c1OC | 6 | 5.64 | < 0.15 | > 100 | 2 | – | – |
| COc1ccc(CCCc2ccc3c(c2O)C(=O)c2c(O)cccc2C3)cc1 | 30 | 6.46 | < 0.15 | 14 | > 5 | – | – |
| O=C1c2c(O)cccc2Cc2ccc(Cc3cccc(Oc4ccccc4)c3)c(O)c21 | > 30 | 6.35 | < 0.15 | 6.4 | – | – | – |
| O=C1c2c(O)cccc2Cc2ccc(Cc3ccc(C(F)(F)F)cc3)c(O)c21 | > 30 | 5.92 | < 0.15 | 3.7 | > 5 | – | – |
| COc1ccc(Cc2cc(O)c3c(c2)Cc2cccc(O)c2C3=O)cc1 | > 30 | 5.3 | < 0.15 | 11.2 | 0.3 | 33 | – |
| COc1ccc(OC)c(Cc2cc(O)c3c(c2)Cc2cccc(O)c2C3=O)c1 | > 30 | 5.17 | 0.51 | 14.8 | 0.2 | – | – |
| O=C1c2c(O)cccc2Cc2ccc(Cc3ccccc3)c(O)c21 | > 30 | 5.61 | < 0.25 | 11.2 | > 5 | 98 | – |
